Experimental data reported in paper PMC5483893 (Journal of Medicinal Chemistry, 2017).

The compounds below were run on acetylated α-tubulin (AcTub) in QBI-293 cells (assay: Acetyl-tubulin assay). Settings: 1 or 10 μM.
Format: cell-based
Outline: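 QBI-293 cells kept at 37 °C, 5% CO₂, trypsinised and plated at 6 × 10⁵ cells/well, then exposed overnight-later to vehicle (DMSO) or test compound for 4 h. Lysis in RIPA with protease inhibitors, 1 mM PMSF and 1 μM TSA; 100000g spin, 30 min, 4 °C. BCA protein, then AcTub ELISA. Fold-change versus vehicle, at least triplicate, two-tailed unpaired t test.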

Row | Compound | elevation in AcTub without decrease of α-tubulin
1 | Cc1ncn(-c2ccc(Cl)cc2)c1-c1c(F)ccc(Cl)c1F [Compound 29, 5-(3-Chloro-2,6-difluorophenyl)-1-(4-chlorophenyl)-4-methyl-1H-imidazole] | produce an elevation in AcTub at 1 or 10 μM without decreasing α-tubulin level
2 | Cc1nc(C)n(-c2ccc(Cl)cc2)c1-c1c(F)ccc(Cl)c1F [Compound 31, 5-(3-Chloro-2,6-difluorophenyl)-1-(4-chlorophenyl)-2,4-dimethyl-1H-imidazole] | produce an elevation in AcTub at 1 or 10 μM without decreasing α-tubulin level
3 | Cc1ncn(-c2ccc(Cl)cc2)c1-c1c(F)ccc(F)c1F [Compound 35, 1-(4-Chlorophenyl)-4-methyl-5-(2,3,6-trifluorophenyl)-1H-imidazole] | produce an elevation in AcTub at 1 or 10 μM without decreasing α-tubulin level
4 | Cc1nc(Cl)n(-c2ccc(Cl)cc2)c1-c1c(F)ccc(F)c1F [Compound 36, 2-Chloro-1-(4-chlorophenyl)-4-methyl-5-(2,3,6-trifluorophenyl)-1H-imidazole] | produce an elevation in AcTub at 1 or 10 μM without decreasing α-tubulin level
5 | Fc1cc(F)c(-c2c(Cl)ncn2-c2ccc(Cl)cc2)c(F)c1 [Compound 54, 4-Chloro-1-(4-chlorophenyl)-5-(2,4,6-trifluorophenyl)-1H-imidazole] | produce an elevation in AcTub at 1 or 10 μM without decreasing α-tubulin level
6 | COc1ccc(-n2cnc(Cl)c2-c2c(F)cc(F)cc2F)cc1 [Compound 59, 4-Chloro-1-(4-methoxyphenyl)-5-(2,4,6-trifluorophenyl)-1H-imidazole] | produce an elevation in AcTub at 1 or 10 μM without decreasing α-tubulin level
7 | COc1ccc(-n2c(-c3c(F)cc(F)cc3F)cnc2Cl)cc1 [Compound 60, 2-Chloro-1-(4-methoxyphenyl)-5-(2,4,6-trifluorophenyl)-1H-imidazole] | produce an elevation in AcTub at 1 or 10 μM without decreasing α-tubulin level
8 | Fc1ccc(Cl)c(F)c1-c1c(Cl)ncn1-c1ccc(Cl)cc1 [Compound 64, 4-Chloro-5-(3-chloro-2,6-difluorophenyl)-1-(4-chlorophenyl)-1H-imidazole] | produce an elevation in AcTub at 1 or 10 μM without decreasing α-tubulin level
9 | Fc1cc(-n2c(-c3c(F)ccc(F)c3F)cnc2Cl)ccc1Cl [Compound 72, 2-Chloro-1-(4-chloro-3-fluorophenyl)-5-(2,3,6-trifluorophenyl)-1H-imidazole] | produce an elevation in AcTub at 1 or 10 μM without decreasing α-tubulin level
10 | Cc1nc(Cl)c(-c2c(F)cc(F)cc2F)n1-c1ccc(Cl)nc1 [Compound 74, 2-Chloro-5-(4-chloro-2-methyl-5-(2,4,6-trifluorophenyl)-1H-imidazol-1-yl)pyridine] | produce an elevation in AcTub at 1 or 10 μM without decreasing α-tubulin level
11 | Fc1cc(Cl)ccc1-n1cnc(Cl)c1-c1c(F)cccc1F [Compound 78, 4-Chloro-1-(4-chloro-2-fluorophenyl)-5-(2,6-difluorophenyl)-1H-imidazole] | produce an elevation in AcTub at 1 or 10 μM without decreasing α-tubulin level
12 | Fc1cccc(F)c1-c1c(Cl)ncn1-c1ccccc1Cl [Compound 102, 4-Chloro-1-(2-chlorophenyl)-5-(2,6-difluorophenyl)-1H-imidazole] | produce an elevation in AcTub at 1 or 10 μM without decreasing α-tubulin level

Same assay, conditions: QBI-293 cells, 1 and 10 μM

Row | Compound | MT activity (AcTub increase), inactive compounds
13 | Fc1cc(F)c(-c2cncn2-c2ccc(Cl)cc2)c(F)c1 [Compound 25, 1-(4-Chlorophenyl)-5-(2,4,6-trifluorophenyl)-1H-imidazole] | do not cause a detectable increase in AcTub
14 | COc1ccc(-n2cncc2-c2c(F)cc(F)cc2F)cc1 [Compound 26, 1-(4-Methoxyphenyl)-5-(2,4,6-trifluorophenyl)-1H-imidazole] | do not cause a detectable increase in AcTub
15 | Fc1cccc(F)c1-c1cncn1-c1ccc(OC(F)(F)F)cc1 [Compound 42, 5-(2,6-Difluorophenyl)-1-(4-(trifluoromethoxy)phenyl)-1H-imidazole] | do not cause a detectable increase in AcTub
16 | Fc1cccc(F)c1-c1cncn1-c1ccc(Cl)cc1 [Compound 43, 1-(4-Chlorophenyl)-5-(2,6-difluorophenyl)-1H-imidazole] | do not cause a detectable increase in AcTub
17 | Cc1cc(F)c(-c2cncn2-c2ccc(Cl)cc2)c(F)c1 [Compound 48, 1-(4-Chlorophenyl)-5-(2,6-difluoro-4-methylphenyl)-1H-imidazole] | do not cause a detectable increase in AcTub
18 | COc1ccc(F)c(-c2cncn2-c2ccc(Cl)cc2)c1F [Compound 49, 1-(4-Chlorophenyl)-5-(2,6-difluoro-3-methoxyphenyl)-1H-imidazole] | do not cause a detectable increase in AcTub
19 | Clc1ccc(-n2cncc2-c2ccccc2)cc1 [Compound 50, 1-(4-Chlorophenyl)-5-phenyl-1H-imidazole] | essentially devoid of MT activity
20 | Fc1cccc(F)c1-c1cncn1-c1ccccc1 [Compound 52, 5-(2,6-Difluorophenyl)-1-phenyl-1H-imidazole] | do not cause a detectable increase in AcTub
21 | Fc1cccc(F)c1-c1cncn1-c1ccccc1Cl [Compound 53, 1-(2-Chlorophenyl)-5-(2,6-difluorophenyl)-1H-imidazole] | do not cause a detectable increase in AcTub
22 | Fc1ccc(-c2cnc(Cl)n2-c2ccc(Cl)cc2)cc1 [Compound 75, 2-Chloro-1-(4-chlorophenyl)-5-(4-fluorophenyl)-1H-imidazole] | essentially devoid of MT activity
23 | Fc1ccc(-c2c(Cl)ncn2-c2ccc(Cl)cc2)cc1 [Compound 76, 4-Chloro-1-(4-chlorophenyl)-5-(4-fluorophenyl)-1H-imidazole] | essentially devoid of MT activity
24 | Fc1ccc(F)c(-c2c(Cl)ncn2-c2ccc(Cl)cc2)c1 [Compound 80, 4-Chloro-1-(4-chlorophenyl)-5-(2,5-difluorophenyl)-1H-imidazole] | inactive
